{
  "source": "ChEMBL document CHEMBL1141726",
  "about": "“bis-Pyridinium cyclophanes: novel ligands with high affinity for the blood-brain barrier choline transporter” (Bioorg Med Chem Lett, 2008)",
  "test": "Binding affinity to blood-brain barrier choline transporter in rat brain assessed as inhibition of [3H]choline uptake",
  "format": "tissue-based",
  "in_short": "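In situ rat brain perfusion (Allen and Smith modification); inhibition of [3H]choline uptake into brain measured. Ki taken as analogue concentration inhibiting 50% of [3H]-choline uptake, calculated from a single inhibitor concentration. Ki values compared by ANOVA with Bonferroni's multiple comparisons test.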",
  "data": [
    {"smiles": "c1ccc2c[n+](CCCCCCCCCCCC[n+]3ccc4ccccc4c3)ccc2c1", "values": [
      {"measurement": "Ki", "value": 22, "unit": "µM"}
    ]},
    {"smiles": "c1ccc2c[n+](CCCCCCCCCC[n+]3ccc4ccccc4c3)ccc2c1", "values": [
      {"measurement": "Ki", "value": 9.5, "unit": "µM"}
    ]},
    {"smiles": "CCCCCCCC[n+]1cccc([C@@H]2CCCN2C)c1", "values": [
      {"measurement": "Ki", "value": 49, "unit": "µM"}
    ]},
    {"smiles": "c1ccc2c[n+](CCCCCC[n+]3ccc4ccccc4c3)ccc2c1", "values": [
      {"measurement": "Ki", "value": 29, "unit": "µM"}
    ]},
    {"smiles": "C1#Cc2ccc[n+](c2)CCCCCCCC[n+]2cccc(c2)C#CCCCCCC1", "values": [
      {"measurement": "Ki", "value": 0.8, "unit": "µM"}
    ]},
    {"smiles": "C1#Cc2ccc[n+](c2)CCCCCCCCC[n+]2cccc(c2)C#CCCCCCC1", "values": [
      {"measurement": "Ki", "value": 33.8, "unit": "µM"}
    ]},
    {"smiles": "C1#Cc2ccc[n+](c2)CCCC[n+]2cccc(c2)C#CCCCCCC1", "values": [
      {"measurement": "Ki", "value": 15.2, "unit": "µM"}
    ]},
    {"smiles": "C1#Cc2ccc[n+](c2)CCCCCCC[n+]2cccc(c2)C#CCCCCCC1", "values": [
      {"measurement": "Ki", "value": 1.4, "unit": "µM"}
    ]},
    {"smiles": "Cc1ccc[n+](CCCCCCCCCCCC[n+]2cccc(C)c2)c1", "values": [
      {"measurement": "Ki", "value": 36, "unit": "µM"}
    ]},
    {"smiles": "C[N+](C)(C)CCO", "note": "[CHOLINE]", "values": [
      {"measurement": "Ki", "value": 41, "unit": "µM"}
    ]}
  ]
}
